Screening results as filed in PubChem.
Only some compounds are listed: those with a hit (about 2.9% of all), similar ones and a draw of the others.
TRPC4 block: inhibitors of mouse TRPC4 channel, primary screen, Fluo4 calcium, HEK293 TRPC4beta/mu-opioid cells; Short transient receptor potential channel 4 (Mus musculus), Q9QUQ5; DAMGO-evoked Fluo4 calcium flux; active compounds read low; B-score at 10 µM; 300,000 tested, 0.39% active; AID 2247, 2010;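 active = B-score over 3 SD under the library average, no early fluorescence shift, positive overall ratio signal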
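Assay system – HEK293 line stably carrying TRPC4beta and mu-opioid receptor · Doses – single dose · Detection – Fluo4 calcium-dye fluorescence, kinetic read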
TRPC6 activator: mouse TRPC6 channel activators, primary screen, cell-based, HEK293, membrane potential dye; Short transient receptor potential channel 6 (Mus musculus), Q61143; HEK293-TRPC6 membrane potential dye fluorescence; active compounds read high; B-score at 10 µM; 310,000 tested, 0.13% active; AID 2550, 2010;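 active = B-score of the integrated fluorescence ratio above library mean plus 3 SD, and starting fluorescence ratio within library mean plus 5 SD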;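 note: higher score means more depolarization so channel activation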
Target sequence (Q61143 whole entry, looked up): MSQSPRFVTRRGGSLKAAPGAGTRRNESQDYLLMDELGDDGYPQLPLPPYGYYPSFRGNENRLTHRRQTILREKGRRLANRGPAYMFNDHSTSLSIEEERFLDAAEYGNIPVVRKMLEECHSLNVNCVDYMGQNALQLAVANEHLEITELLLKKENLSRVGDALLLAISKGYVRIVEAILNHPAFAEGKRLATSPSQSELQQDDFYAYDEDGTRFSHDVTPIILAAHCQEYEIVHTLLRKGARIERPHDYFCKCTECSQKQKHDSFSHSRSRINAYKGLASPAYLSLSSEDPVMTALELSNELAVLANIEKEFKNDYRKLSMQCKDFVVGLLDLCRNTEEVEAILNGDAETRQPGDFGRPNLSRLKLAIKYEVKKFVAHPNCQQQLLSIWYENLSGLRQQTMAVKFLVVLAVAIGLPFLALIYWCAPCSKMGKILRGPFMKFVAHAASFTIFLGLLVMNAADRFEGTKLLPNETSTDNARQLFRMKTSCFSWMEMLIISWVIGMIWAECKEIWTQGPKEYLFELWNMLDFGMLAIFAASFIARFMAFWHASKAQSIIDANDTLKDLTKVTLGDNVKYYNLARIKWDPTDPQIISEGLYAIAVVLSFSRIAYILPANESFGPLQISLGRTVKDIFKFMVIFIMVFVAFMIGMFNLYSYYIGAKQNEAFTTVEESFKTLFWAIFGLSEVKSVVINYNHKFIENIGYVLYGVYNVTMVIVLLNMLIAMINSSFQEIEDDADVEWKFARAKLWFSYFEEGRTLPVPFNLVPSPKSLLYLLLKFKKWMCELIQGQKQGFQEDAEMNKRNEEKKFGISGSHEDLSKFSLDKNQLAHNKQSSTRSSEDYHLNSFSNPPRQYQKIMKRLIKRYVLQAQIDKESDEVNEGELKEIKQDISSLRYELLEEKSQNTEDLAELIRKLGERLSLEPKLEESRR
TRPC4 act: activators of mouse TRPC4 channel, primary screen, Fluo4 calcium, HEK293 TRPC4beta/mu-opioid cells; Short transient receptor potential channel 4 (Mus musculus), Q9QUQ5; Fluo4 calcium fluorescence; active compounds read high; B-score at 10 µM; 310,000 tested, 0.49% active; AID 2237, 2010;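 active = B-score above 5 SD of library B-scores, and initial fluorescence ratio not above library mean plus 5 SD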;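 note: positive B-score marks a calcium rise read as TRPC4 activation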
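System – HEK293 cells stably co-expressing mouse TRPC4beta and mu-opioid receptor · Signal – Fluo4 calcium-sensitive dye fluorescence, kinetic, 1 Hz baseline · Benchmarks – buffer (low) and maximal DAMGO (high) · Read-out – B score of integrated fluorescence ratio per well · Incubation – dye loading 45 min room temperature, 110 s kinetic read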
TRPC4 potent: positive allosteric modulators of TRPC4, primary screen, cell-based, mouse TRPC4beta, HEK293 mu-opioid, Fluo-4 calcium; 310,000 tested, 0.42% active; AID 2227, 2009; DAMGO EC20, Fluo-4 Ca2+ flux; active compounds read high; Short transient receptor potential channel 4 (Mus musculus), Q9QUQ5; B-score at 10 µM;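 active = B-score of calcium response area above 5 SD of library B-scores, with initial fluorescence ratio within 5 SD of library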;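 note: B-score of integrated fluorescence ratio over time as area under calcium response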
TRPC6 inh: mouse TRPC6 channel inhibitors, primary screen, cell-based, HEK293, membrane potential dye; B-score at 10 µM; Short transient receptor potential channel 6 (Mus musculus), Q61143; ACh-evoked depolarization; active compounds read low; 310,000 tested, 1.1% active;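 active = B-score under library mean minus 3 SD, initial fluorescence not abnormally high, positive integrated signal ratio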;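 note: B-score derived from integrated fluorescence ratio over the kinetic read; more negative B-score means stronger inhibition of depolarization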
Kir21 inh: inhibitors of mouse Kir2.1 inward-rectifier potassium channel; HEK293-Kir2.1, FluxOR thallium flux fluorescence; active compounds read low; Inward rectifier potassium channel 2 (Mus musculus), P35561; 310,000 tested, 0.85% active; B-score at 10 µM;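 active = fluorescence ratio B-score at or below minus 3 SD of library scores, with starting-brightness B-score within 2 SD, cut at about -4.2 in these data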;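 note: channel flux triggered by added potassium and thallium sulfate stimulus; B-score of peak minus minimum fluorescence over baseline after thallium stimulus; more negative B-score means stronger Kir2.1 block with less thallium influx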
* = called active by the depositor; i = inactive.

SMILES	TRPC4 block	TRPC6 activator	TRPC4 act	TRPC4 potent	TRPC6 inh	Kir21 inh
COc1ccc(N/C(C)=C2/C(=O)C(=O)N(CCO)C2c2ccc([N+](=O)[O-])cc2)cc1 (stereo not given)	i	i	i	137*	i	-0.74
NC(=O)C(c1ccccc1)c1ccc(C(=O)c2ccccc2)cc1 (stereo not given)	i	i	i	i	i	0.36
CN(CCOCCOc1ccc(Cl)cc1Br)Cc1ccccc1	i	i	i	i	i	-7.29*
CCOc1cc(N2CCOCC2)c(OCC)cc1NC(=O)CC12CC3CC(CC(C3)C1)C2	i	i	i	10*	i	1.19
O=[N+]([O-])c1ccc(/C=N/Nc2nc(NCc3ccccc3)nc(N3CCOCC3)n2)cc1	i	i	i	i	i	1.39
CCOC(=O)c1cc(NC(=O)CC(C)(C)CC(=O)O)ccc1N1CCCCC1	i	i	i	i	i	-0.54
COc1ccc(N(CC(=O)Nc2ccccc2C)S(=O)(=O)c2c(C)[nH]c(=O)[nH]c2=O)cc1	i	i	i	i	i	-0.73
COc1cc(CNC(C)c2ccccc2)cc(Cl)c1OCC(=O)Nc1ccccc1 (stereo not given)	i	i	i	i	i	-9.48*
COc1cc(/C=C2/C(=O)ON=C2c2ccccc2)ccc1O	i	i	i	i	i	-4.81*
CCCCNc1c(-c2ccc(SC(C)CC)c(OC)c2)nc2ccc(C)cn12 (stereo not given)	-6*	i	i	i	i	1.81
COc1cccc(CN(C)C(=O)c2cccc(S(=O)(=O)NCc3ccccc3)c2)c1OC	i	i	i	i	i	-2.29
CCOC(=O)c1c[nH]c2c(C)cc(C)cc2c1=O	i	i	i	i	i	0.74
CCOc1ccc(N2C(=O)CC(N3CCN(C4CCc5ccccc5C4)CC3)C2=O)cc1 (stereo not given)	i	i	i	14*	i	0.54
c1ccc(CN2CCN(Cc3c[nH]c4ccccc34)CC2)cc1	-6*	i	i	i	i	-0.89
Cc1c(N(C)S(=O)(=O)c2cc(C(=O)Nc3ccccn3)ccc2Cl)c(=O)n(-c2ccccc2)n1C	-5*	i	i	i	i	-0.89
COC(=O)Oc1c(Br)c(=O)oc2ccccc12	i	i	i	i	i	-4.75*
CCOC(=O)c1c(NC(=O)CSc2nnc3c(Cl)cc(Cl)cn23)sc2c1CCC2	i	i	i	i	i	-4.33*
Cc1cccc(-c2ncc(S(=O)(=O)C(C)(C)C)c(N)n2)c1	i	i	i	i	i	1.12
COc1cc(OC)c(C2N(c3ccc(Cl)c(Cl)c3)C(=O)C3CCCN32)cc1OC (stereo not given)	i	i	i	i	i	-2.04
Cc1cc(S(=O)(=O)n2ccnc2)c(Cl)cc1Cl	i	i	i	i	i	-1.32
Cc1ccc(Cl)c(OCCCCN(C)Cc2ccccc2)c1	i	i	i	i	i	-9.54*
O=C1/C(=C/c2ccccc2F)SC(=S)N1CC(=O)N1CCCCC1c1cccnc1 (stereo not given)	i	i	i	i	i	1.04
CC1(C)CC(=O)C(C(c2ccc(F)cc2)C2C(=O)CC(C)(C)CC2=O)C(=O)C1	i	i	i	i	i	1.78
Cn1c(Cc2ccccc2)nnc1SCC(=O)NCCc1ccccc1	i	i	i	i	i	-3.93
O=C(NC1CCCCCC1)C1CCN(C(=O)c2cccc(Cl)c2)CC1	i	i	i	i	i	1.27
SMILES	TRPC4 block	TRPC6 activator	TRPC4 act	TRPC4 potent	TRPC6 inh	Kir21 inh
O=C(CNc1ccc(Br)cc1)c1ccc(O)cc1	-8*	i	i	i	i	0.09
COc1ccc2[nH]c3c(c2c1)CCN1C(=O)N([C@@H](C)C(=O)NCc2ccco2)C(=O)[C@]31C	i	i	i	i	i	-0.62
CCOc1ccccc1N1CCN(Cc2ccco2)CC1	i	i	i	i	i	0.01
Cc1ccc(C)c(S(=O)(=O)N2CCN(C(=O)CCc3nc4ccccc4c(=O)[nH]3)CC2)c1	i	i	194*	i	i	0.34
Cc1ccc(C23CC4CC(CC(NC(=O)NCCN(C)C)(C4)C2)C3)cc1	i	i	i	i	i	-4.35*
CN(C)c1ccc(/C=C/C(=O)c2cccc(Br)c2)cc1	i	i	99*	18*	i	-10.6
CCn1c(N2CCN(C(=S)NCC(C)C)CC2)nc2ccccc21	i	i	105*	i	i	0.52
COc1cc2ccccc2c2c1CCCC2=O	-6*	i	i	i	i	-1.07
CC(=O)Oc1ccc(C(=O)Nc2ccc(S(=O)(=O)N3CCOCC3)cc2)cc1	i	i	i	i	i	-1.67
CCN1CCN(C(c2cc3cccc(C)c3[nH]c2=O)c2nnnn2Cc2ccccc2)CC1 (stereo not given)	i	i	76*	i	i	1.25
COc1ccc(CCNc2oc(-c3ccc(OC)c(OC)c3)nc2C#N)cc1	i	i	i	i	i	1.93
Cc1cc(NC(=O)Cc2ccccc2)ccc1NC(=O)c1cccs1	i	i	i	i	i	0.86
Cc1ccc(OCC(=O)N2N=C(C(F)(F)F)CC2(O)C(C)(C)C)cc1C (stereo not given)	i	i	i	i	i	-4.25*
COc1ccc(CN(C)c2ncnc3sccc23)c(OC)c1OC	i	i	i	i	i	-0.09
CN1CCC(OC(=O)c2ccccc2)CC1	i	i	i	i	i	0.23
O=C1c2cccc3cccc(c23)C(=O)N1CC1CCN(CC(O)COc2ccc3ccccc3c2)CC1 (stereo not given)	i	i	i	i	i	-1.65
Cc1[nH]n(-c2ncc(-c3ccccc3)s2)c(=O)c1C(c1ccc(Cl)cc1)C(C#N)C#N (stereo not given)	i	i	i	i	i	-2.87
CC(=O)C1=C(c2ccc(Br)cc2)C(=O)c2ccccc2C1=O	i	i	i	35*	i	0.34
